Measurements: article PMC8583780 (ChemMedChem, 2020)
Entries after “also recorded” stand apart in the source; their conditions may differ.

What was measured:
[1] = five Phase 1 study arms, including aged subjects; cited from earlier work
[2] = human Phase 1, even at the highest doses; cited from earlier work
[3] = biological target: T1, human cathepsin K (Homo sapiens, UniProt P43235); test: Cathepsin K inhibition assay; format: biochemical; details: for CatK % Inhibition at 1 μM: 1 μM compound, three replicates; for inhibition at 1 µM: read-out: CatK % Inhibition at 1 μM
T1 sequence (P43235 115-329): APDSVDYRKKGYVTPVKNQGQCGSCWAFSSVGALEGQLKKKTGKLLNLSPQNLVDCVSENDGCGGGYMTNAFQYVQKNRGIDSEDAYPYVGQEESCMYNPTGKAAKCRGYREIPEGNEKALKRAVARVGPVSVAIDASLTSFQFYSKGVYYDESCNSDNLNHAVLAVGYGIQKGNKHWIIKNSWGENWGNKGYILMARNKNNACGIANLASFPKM

[4] = biological target: human cathepsin B (Homo sapiens, UniProt P07858); test: Cathepsin B inhibition assay; format: biochemical; details: for CatB % Inhibition at 1 μM: 1 μM compound, three replicates; for inhibition at 1 µM: read-out: CatB % Inhibition at 1 μM
[5] = biological target: T2, human calpain-1 (Homo sapiens, UniProt P07384); test: Calpain-1 inhibition assay; format: biochemical; details: for Calpain-1 % Inhibition at 1 μM: 1 μM compound, three replicates, errors estimated <10%; for inhibition at 1 µM: read-out: Calpain-1 % Inhibition at 1 μM
T2 sequence (P07384 1-714): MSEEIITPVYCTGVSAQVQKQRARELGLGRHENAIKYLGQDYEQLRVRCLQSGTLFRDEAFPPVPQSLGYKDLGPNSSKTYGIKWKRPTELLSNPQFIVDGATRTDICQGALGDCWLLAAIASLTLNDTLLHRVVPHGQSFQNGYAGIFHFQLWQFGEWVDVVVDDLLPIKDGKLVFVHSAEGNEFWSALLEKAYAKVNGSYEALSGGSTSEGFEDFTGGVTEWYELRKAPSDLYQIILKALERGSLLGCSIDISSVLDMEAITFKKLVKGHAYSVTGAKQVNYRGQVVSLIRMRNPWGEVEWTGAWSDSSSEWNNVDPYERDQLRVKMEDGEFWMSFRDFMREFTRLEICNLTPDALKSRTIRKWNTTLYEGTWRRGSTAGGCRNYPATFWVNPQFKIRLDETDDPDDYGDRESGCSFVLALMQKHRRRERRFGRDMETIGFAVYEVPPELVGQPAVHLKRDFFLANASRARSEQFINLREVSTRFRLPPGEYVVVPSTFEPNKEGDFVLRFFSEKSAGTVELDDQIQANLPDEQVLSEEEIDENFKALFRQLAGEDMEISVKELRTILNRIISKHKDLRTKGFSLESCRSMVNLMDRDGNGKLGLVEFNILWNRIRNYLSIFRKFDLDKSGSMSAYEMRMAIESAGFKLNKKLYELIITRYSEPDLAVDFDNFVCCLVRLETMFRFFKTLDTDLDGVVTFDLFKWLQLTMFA
T2 sequence (P04632 1-268 partner): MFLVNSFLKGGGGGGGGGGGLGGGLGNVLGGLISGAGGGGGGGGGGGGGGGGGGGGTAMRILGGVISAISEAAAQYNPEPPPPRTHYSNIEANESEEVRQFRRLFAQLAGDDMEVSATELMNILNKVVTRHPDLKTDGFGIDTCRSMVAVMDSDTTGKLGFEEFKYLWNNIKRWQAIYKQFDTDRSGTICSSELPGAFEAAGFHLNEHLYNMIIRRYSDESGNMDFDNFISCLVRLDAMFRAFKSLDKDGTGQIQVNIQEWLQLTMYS

[6] = biological target: T3, papain (Carica papaya, UniProt P00784); test: Papain inhibition assay; format: biochemical; details: for Papain % Inhibition at 1 μM: 1 μM compound, three replicates; for inhibition at 1 µM: read-out: Papain % Inhibition at 1 μM
T3 sequence (P00784 134-345): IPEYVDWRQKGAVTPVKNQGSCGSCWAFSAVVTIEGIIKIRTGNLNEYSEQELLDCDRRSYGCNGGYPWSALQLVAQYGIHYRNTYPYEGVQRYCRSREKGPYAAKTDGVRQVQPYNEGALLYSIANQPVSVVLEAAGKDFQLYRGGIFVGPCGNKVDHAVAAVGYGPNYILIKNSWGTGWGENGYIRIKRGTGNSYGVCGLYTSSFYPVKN

[7] = test system: scopolamine-induced cognitive deficit in mice; test: Step-through passive avoidance; format: in vivo; details: scopolamine 1 mg/kg, drug 10 mg/kg i.p.
How it was run: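 Mice receive scopolamine 1 mg/kg in saline by i.p. injection 30 min before training, then test compound (10 mg/kg) or vehicle 20 min before training. During training, entry into the dark compartment delivers an electric shock. The read-out is the latency to enter the dark compartment.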

## O=C(NC1CC1)C(=O)C(Cc1ccccc1)NC(=O)[C@H]1CCC(=O)N1Cc1ccccc1 (stereo partly shown) [ABT-957, alicapistat]
[1]
  Treatment-associated adverse events: no treatment-associated adverse events were identified
[2]
  Measured CSF concentrations: 9 to 21 nM

## CCC(NC(=O)[C@H](CC(C)C)NC(=O)OCc1ccccc1)C(=O)C(=O)NCCCN1CCOCC1 (stereo partly shown) [AK-295]
[3]
  Cathepsin K inhibition in words: potent inhibitor of cathepsin K
  CatK % Inhibition at 1 μM: 100%
[4]
  CatB % Inhibition at 1 μM: 18.0%
[5]
  Calpain-1 % Inhibition at 1 μM: 100%
[6]
  Papain % Inhibition at 1 μM: 18.7%

## CCCNC(=O)[C@H]1O[C@@H]1C(=O)N[C@H](C(=O)N1CCC[C@H]1C(=O)O)[C@@H](C)CC [CA-074]
[3]
  CatK % Inhibition at 1 μM: 70.5%
[4]
  CatB % Inhibition at 1 μM: 100%
[5]
  Calpain-1 % Inhibition at 1 μM: 4.72%
[6]
  Papain % Inhibition at 1 μM: 16.8%

## O=C(NCc1ccc(F)cc1)C(=O)[C@H](Cc1ccccc1)NC(=O)[C@H]1CCC(=O)N1Cc1ccccc1 [Compound 1c, (R)-1-benzyl-N-((S)-4-((4-fluorobenzyl)amino)-3,4-dioxo-1-phenylbutan-2-yl)-5-oxopyrrolidine-2-carboxamide]
[3]
  inhibition at 1 µM: 13.5%
[4]
  inhibition at 1 µM: 11.4%
[5]
  IC50: 78 ± 10 nM
  inhibition at 1 µM: 98.1%
[7]
  Memory restoration in STPA, in words: restored cognitive function; also recorded: restored memory
[6]
  inhibition at 1 µM: 15.2%

## O=C(NCc1ccc(F)cc1)C(=O)[C@@H](Cc1ccccc1)NC(=O)[C@H]1CCC(=O)N1Cc1ccccc1 [Compound 1g, (R)-1-benzyl-N-((R)-4-((4-fluorobenzyl)amino)-3,4-dioxo-1-phenylbutan-2-yl)-5-oxopyrrolidine-2-carboxamide]
[5]
  Calpain-1 potency in words: greatly reduced potency
  inhibition at 1 µM: 31.8%

## CC(C)CCNC(=O)[C@H](CC(C)C)NC(=O)[C@H]1O[C@@H]1C(=O)O [Compound E-64c]
[3]
  CatK % Inhibition at 1 μM: 100%
[4]
  CatB % Inhibition at 1 μM: 99.3%
[5]
  Calpain-1 % Inhibition at 1 μM: 86.0%
[6]
  Papain % Inhibition at 1 μM: 97.6%

## CCOC(=O)[C@H]1O[C@@H]1C(=O)N[C@@H](CC(C)C)C(=O)NCCC(C)C [Compound E-64d]
[7]
  Memory restoration in STPA, in words: restore memory

## CC(C)(F)C[C@H](N[C@@H](c1ccc(-c2ccc(S(C)(=O)=O)cc2)cc1)C(F)(F)F)C(=O)NC1(C#N)CC1 [odanacatib]
[3]
  inhibition at 1 µM: 99.8%
[4]
  inhibition at 1 µM: 57.2%
[5]
  inhibition at 1 µM: 7.1%
[6]
  inhibition at 1 µM: 14.7%
